b-catenin transl: beta-catenin nuclear translocation modulation | HeLa beta-catenin nuclear translocation, immunofluorescence imaging | nuclear translocation activity, % at 5 µM | 190,000 compounds, 0.3% hits | AID 1665;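 active = nuclear translocation activity above 50% at 5 µM, with a well cell count of 50 or more; inconclusive = wells under 50 cells across six images, flagged as toxic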;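 also: per-cell ratio of nuclear to cytoplasmic median beta-catenin stain intensity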
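Read-out: Nuclear/cytoplasmic beta-catenin signal ratio, % activation | Assay system: Human HeLa cell line | Times: 24 h compound exposure at 37°C, 5% CO2 | Signal: Fluorescence imaging of beta-catenin antibody stain plus DAPI | Dosing: 5 µM primary, 0.02–20 µM confirmation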
KCC2 mod: modulators of human KCC2 chloride dependent transport. Q9H2X9. KCC2 cells, thallium flux FluoZin-2 fluorescence. B-score of Tl+ flux slope (higher = more flux/activation; lower = inhibition) at 10 µM. 190,000 compounds, 2.2% hits;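 active = thallium flux slope and its plate-corrected score both differing from the plate sample mean at a set confidence after two filtering rounds, in either direction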;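 also: slope of fluorescence scaled to starting intensity during 10 to 20 s after thallium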
DTT redox prof: compounds producing H2O2 with reducing agent – biochemical, NIH compound library profiling, artefact control for MLSCN library redox annotation, primary screen. DTT-dependent redox cycling H2O2, phenol red/HRP absorbance; 100% = 100 µM peroxide control, 0% = buffer. activation, % at 10 µM. 200,000 compounds, 0.03% hits;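 active = activation of at least 50% relative to the plate's high and low controls in the primary single-dose screen; inactive = activation below 50%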;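 also: compound incubated with DTT at 0.8 mM final as the reducing agent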
MT stabilizer: microtubule stabilization, imaging screen | HeLa tubulin immunostaining HCS, 24 h; share of cells brighter than vehicle mean+2SD | % tubulin-high responders, % at 10 µM | 200,000 compounds, 0.83% hits;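 active = plate Z-score above 3 for both tubulin-high and condensed-nucleus cell shares, with cell loss under 80%, at 10 µM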;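 also: anti alpha tubulin signal scored within the nucleus-defined area of each cell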
ROMK mod: human ROMK K+ channel modulation, primary screen. Tet-inducible ROMK, thallium flux fluorescence; actives lie on both sides. AID 1918. 130,000 compounds, 2% hits. B-score at 10 µM;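 active = signal ratio slope over the read window, or its plate-corrected B-score, at least 3 SD from the plate mean, either direction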;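 also: B-score of the F/F0 ratio slope over 7 to 12 s after thallium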
Target sequence (P48048 whole entry, looked up): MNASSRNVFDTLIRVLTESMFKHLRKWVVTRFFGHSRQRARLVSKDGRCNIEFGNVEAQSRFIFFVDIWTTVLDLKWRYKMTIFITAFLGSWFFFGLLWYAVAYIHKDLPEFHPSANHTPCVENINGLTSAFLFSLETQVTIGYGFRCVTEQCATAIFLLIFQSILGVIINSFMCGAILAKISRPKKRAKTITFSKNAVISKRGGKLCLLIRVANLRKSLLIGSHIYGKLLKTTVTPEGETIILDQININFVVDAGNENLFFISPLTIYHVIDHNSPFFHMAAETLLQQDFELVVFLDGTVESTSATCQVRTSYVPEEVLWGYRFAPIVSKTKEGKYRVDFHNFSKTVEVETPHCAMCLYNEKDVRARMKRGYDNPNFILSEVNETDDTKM
ROMK hit retest: confirmation of human ROMK potassium channel modulators. AID 1917. 3,000 compounds, 54% hits. normalized thallium flux (F/F0 slope) at 10 µM. ROMK thallium flux, fluorescence ratio; active compounds read low. shares compounds with ROMK mod;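 active = Flux at 10 µM at least 3 SD below or above vehicle control mean in one or both replicates; inconclusive = no clear call, values can overlap the other calls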
Numbers stand for hits; n = inactive; u = inconclusive; x = no result shown. Hits are enriched below; roughly 3.7% of the tested compounds scored in any of these assays.

SMILES | b-catenin transl | KCC2 mod | DTT redox prof | MT stabilizer | ROMK mod | ROMK hit retest
Cc1ccc(-n2c(C)cc(C3N=C(N)Nc4nc5ccccc5n43)c2C)c(C)c1 (stereo not drawn) | n | n | n | n | x | 0.0466
Cc1ccc(NC(=S)NNC(=S)Nc2ccc(C)cc2C)cc1 | 52 | n | n | 9.8 | 5.3 | n
CCOC(=O)/C=c1\s/c(=C\c2ccc3cc(OC)ccc3c2)c(=O)n1CC(=O)NCc1ccc2c(c1)OCO2 | n | n | n | n | -6.03 | 0.0464
CCC(CNc1cc(OC)cc2cccnc12)NC1CCCCC1 (stereo not drawn) | n | n | x | x | x | 0.054
CCN(c1ccccc1)S(=O)(=O)c1ccc(OC)c(NC(=O)CNCCc2ccccc2)c1 | n | n | n | n | -6.6 | 0.05
COc1ccccc1CN=Cc1[nH]c2ccc(Br)c(Cl)c2c1O | n | n | n | n | -3.6 | 0.044
Cc1cc(C)c(C)c(S(=O)(=O)NC(C)C(=O)O)c1C (stereo not drawn) | n | n | x | x | n | x
CCCOc1ccc2nc(NC(=O)OC)[nH]c2c1 | x | n | n | n | x | x
CCN(CC)C(=O)CSC(Nc1ccc(F)cc1)=C(C#N)C#N | n | n | x | x | x | 0.0591
O=C(Nc1cc(S(=O)(=O)N2CCCCC2)ccc1N1CCCCC1)c1ccncc1 | n | n | x | x | x | x
CC(C)(C)c1cc(NC(=O)c2cccc(S(=O)(=O)N3CCOCC3)c2)no1 | n | n | n | n | n | x
CCC1CCCCN1S(=O)(=O)c1ccc(S(=O)(=O)N(Cc2cccs2)C2CC2)cc1 (stereo not drawn) | n | n | n | n | x | u
COC(=O)/C(=C/c1c[nH]c2ccccc12)[N+](=O)[O-] | n | n | n | n | -3.8 | 0.062
CCC1(C)CC(CCNS(=O)(=O)c2ccc(C)cc2)(c2ccc(C)cc2)CCO1 (stereo not drawn) | n | n | n | n | x | x
CC(C)C1N(C(=O)CN2CCCCC2)CCN1S(=O)(=O)c1ccccc1 (stereo not drawn) | n | n | n | n | n | x
NC(=O)c1sc2nccc(Nc3ccccc3)c2c1N | x | n | n | n | x | 0.06
N#CCOC(=O)C1CSC2(c3ccc(Br)cc3)CCC(=O)N12 (stereo not drawn) | n | n | n | n | n | x
NC(=O)c1cc2cc([N+](=O)[O-])ccc2oc1=O | n | n | n | n | n | x
CCOc1ccc(-c2nn(-c3ccccc3)cc2/C=C2\SC(=S)N(C3CCS(=O)(=O)C3)C2=O)cc1 (stereo not drawn) | n | n | n | n | -5.43 | 0.0488
CCC(C)(C)c1ccc(OCCCC[n+]2cccc(C)c2)c(C(C)(C)CC)c1 | x | n | n | n | -4.1 | 0.047
CCOC(=O)c1sc2nc(CC(=O)OC)nc(NCc3ccco3)c2c1C | n | n | n | n | x | x
CCOC(=O)c1cc(-c2ccc(F)cc2)n(CCC(=O)NC2CCN(Cc3ccccc3)CC2)c1C | x | n | n | n | n | x
CCC(=O)N1CCN(c2ccccc2NC(=O)COc2cc(C)ccc2C(C)C)CC1 | n | n | n | n | -3.5 | 0.066
CCN(CCNC(=O)C1CCCN(Cc2nc(-c3ccc(OC)cc3)oc2C)C1)c1ccccc1 (stereo not drawn) | n | n | n | n | -3.92 | 0.0592
CCc1ccc(C(=O)OCC(=O)c2c(N)n(CC(C)C)c(=O)n(C)c2=O)cc1 | n | x | n | n | -11 | n
SMILES | b-catenin transl | KCC2 mod | DTT redox prof | MT stabilizer | ROMK mod | ROMK hit retest
Cc1ccc(S(=O)(=O)N2CCCN(S(=O)(=O)c3ccc4c(c3)OCCO4)CC2)cc1 | n | x | n | n | -3.78 | u
O=C1CC(c2cc(Br)ccc2F)c2cc3c(cc2N1)CCC3 (stereo not drawn) | n | x | n | n | x | x
Cc1ccc(-c2cc(C(=O)Nc3ccccn3)c3ccccc3n2)o1 | n | n | n | n | n | x
O=C(Nc1cnc2ccccn2c1=O)c1ccc(Cl)cc1Cl | n | n | n | n | n | x
CC/C(=C\c1oc2cc3ccccc3cc2[n+]1CC)Nc1ccccc1 | n | x | n | n | x | 0.0549
O=c1c2ccccc2sn1-c1ccccc1 | n | n | n | n | n | x
CCCn1c(=S)[nH]c2cc(C(=O)N3CCCC(C(=O)OCC)C3)ccc2c1=O (stereo not drawn) | x | x | n | n | -3.23 | 0.0597
CN(C)CCCNC(=O)CCc1ncc(C(F)(F)F)cc1Cl | n | n | n | n | n | x
COc1ccc(OC)c(N2CC(O)=C(c3nc4ccccc4s3)C2=N)c1 | n | n | n | n | x | x
CCOc1ccc(CNCCNC(=O)c2nonc2N)cc1 | n | n | n | n | n | x
C=CCNC(=O)/C(C#N)=C\c1cc(Cl)c(O)c(OCC)c1 | n | n | n | n | x | x
O=C(Nn1c(-c2ccncc2)nc2ccccc2c1=O)c1ccc([N+](=O)[O-])cc1Cl | n | n | n | n | n | x
Cc1ccc(C)c(NCCC#N)c1 | n | n | n | n | x | x
COc1cc(CN2CCN(C(=O)CC(C)C)CC2)cc(OC)c1OC | n | n | n | n | x | n
Cc1ccc(C(=O)N2CCN(c3ccc(NC(=S)NC(=O)c4cccs4)cc3)CC2)cc1 | n | n | n | n | x | x
N=c1c2c(-c3ccccc3)c(-c3ccccc3)n(Cc3ccccc3)c2ncn1CCCn1ccnc1 | n | n | n | n | -4.4 | 0.05
Cn1c2ccccc2c(=O)c2c(=O)n(Cc3ccccc3)c(-c3ccc(F)cc3)nc21 | n | n | x | x | n | x
COc1cc(/C=C(\C#N)C(N)=O)ccc1OS(=O)(=O)c1ccc(C)cc1 | n | n | n | n | x | 0.0415
CC1(C)CNC(=O)CC(C)(C)N1 | x | n | n | n | x | x
CC(C)(C)OC(=O)NCCCCCc1nnc(SCC(=O)Nc2cccc(Cl)c2)o1 | n | x | n | n | -4.9 | 0.064
O=C(NNC(=S)Nc1ccccc1)c1cc(-c2cccnc2)nc2ccccc12 | n | n | n | n | n | x
CC1CCCC(C)N1C(=O)Cn1c(SCC(=O)NCc2ccc3c(c2)OCO3)nc2ccccc21 (stereo not drawn) | n | x | n | n | -3.9 | 0.061
Cc1ccc(C2(CCNS(=O)(=O)c3ccc(C)cc3)CCOC(C(C)C)C2)cc1 (stereo not drawn) | n | n | n | n | x | 0.061
Cc1[nH]n(-c2ccccc2)c(=O)c1C(=O)c1cccc(F)c1 | n | n | n | n | n | x
COc1ccc(C(=O)NNC(=O)Cc2ccc(Cl)cc2)cc1 | n | n | n | n | n | x
COc1ccccc1NC(=O)CSc1nnnn1Cc1ccccc1 | n | x | n | n | n | x
CCc1cc(=O)[nH]c(SCCC(F)=C(F)F)n1 | n | n | n | n | n | x
Cc1ccc(-n2cc(CN3CCC(CO)(Cc4ccccc4)CC3)cn2)cc1 | n | n | n | n | -5.2 | 0.059
